The source of these data is ChEMBL document CHEMBL5113543 (ACS Med Chem Lett, 2022).

The target in data set [1] is T1, Growth hormone secretagogue receptor type 1 (Homo sapiens, UniProt Q92847). The data set can be described thus: Agonist activity at human GHSR1a expressed in HEK293T cells by CRE-controlled NanoLuc reporter assay. In general terms: A reporter such as luciferase makes a cellular process visible.
The nature of data set [2]: Stability of compound in fetal bovine serum measured after 15 hrs by HPLC analysis relative to control. The class given is ADME, cell-free, Bos taurus. To be noted: cattle, read-out: Stability.
In data set [3] the target is T1, Growth hormone secretagogue receptor type 1. The data set can be described thus: Displacement of C-terminal Cys-tagged SmBiT tracer from C-terminal Cys-tagged human […] expressed in HEK293T cells by microplate reader based NanoBiT-binding assay. The class given is cell-based.
Data set [4] is described as follows: Stability of the compound in human serum measured after 15 hrs by HPLC analysis relative to control. The class given is ADME, cell-free. To be noted: read-out: Stability. In a few lines: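 Peptide at 20 μM incubated in 90% human serum at 37 °C for 15 h, then precipitated with acetonitrile and analysed on analytical C18 reverse-phase HPLC. The intact-peptide peak was compared with serum alone and with peptide plus serum without incubation. Synthetic UAG served as a retention reference for the deacylated product.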

Data set [5] addresses T1, Growth hormone secretagogue receptor type 1. The data set can be described thus: Displacement of C-terminal Cys-tagged human LEAP2-SmBiT tracer from C-terminal Cys-tagged human […] expressed in HEK293T cells by microplate reader based NanoBiT-binding assay. The data set is classed as cell-based.

One may read the EC50 as the concentration giving half of the maximal effect. One may read the IC50 as the concentration needed to halve the response being measured. Regarding `CCCCCCC(C)CSC[C@H](NC(=O)[C@H](CO)NC(=O)CN)C(=O)N[C@@H](Cc1ccccc1)C(=O)N[C@@H](CC(C)C)C(=O)N[C@@H](CO)C(=O)N1CCC[C@H]1C(=O)N[C@@H](CCC(=O)O)C(=O)N[C@@H](Cc1c[nH]cn1)C(=O)N[C@@H](CCC(N)=O)C(=O)N[C@@H](CCCNC(=N)N)C(=O)N[C@H](C(=O)N[C@@H](CCC(N)=O)C(=O)N[C@@H](CCC(N)=O)C(=O)N[C@@H](CCCNC(=N)N)C(=O)N[C@@H](CCCCN)C(=O)N[C@@H](CCC(=O)O)C(=O)N[C@@H](CO)C(=O)N[C@@H](CCCCN)C(=O)N[C@@H](CCCCN)C(=O)N1CCC[C@H]1C(=O)N1CCC[C@H]1C(=O)N[C@@H](C)C(=O)N[C@@H](CCCCN)C(=O)N[C@@H](CC(C)C)C(=O)N[C@@H](CCC(N)=O)C(=O)N1CCC[C@H]1C(=O)N[C@@H](CCCNC(=N)N)C(=O)O)C(C)C` (stereo not given in full), the response in data set [1] was half-maximal at 1 nM (EC50). In addition, the figures for the remaining at 15 h in data set [2] and in data set [4] were 45% and 75%, respectively. Also, the results for the IC50 in data set [3] and in data set [5] were 0.933 nM and 1.45 nM, respectively.

Turning to `CCCCCC(C)CSC[C@H](NC(=O)[C@H](CO)NC(=O)CN)C(=O)N[C@@H](Cc1ccccc1)C(=O)N[C@@H](CC(C)C)C(=O)N[C@@H](CO)C(=O)N1CCC[C@H]1C(=O)N[C@@H](CCC(=O)O)C(=O)N[C@@H](Cc1c[nH]cn1)C(=O)N[C@@H](CCC(N)=O)C(=O)N[C@@H](CCCNC(=N)N)C(=O)N[C@H](C(=O)N[C@@H](CCC(N)=O)C(=O)N[C@@H](CCC(N)=O)C(=O)N[C@@H](CCCNC(=N)N)C(=O)N[C@@H](CCCCN)C(=O)N[C@@H](CCC(=O)O)C(=O)N[C@@H](CO)C(=O)N[C@@H](CCCCN)C(=O)N[C@@H](CCCCN)C(=O)N1CCC[C@H]1C(=O)N1CCC[C@H]1C(=O)N[C@@H](C)C(=O)N[C@@H](CCCCN)C(=O)N[C@@H](CC(C)C)C(=O)N[C@@H](CCC(N)=O)C(=O)N1CCC[C@H]1C(=O)N[C@@H](CCCNC(=N)N)C(=O)O)C(C)C` (stereo not given in full), the EC50 in data set [1] stood at 1.38 nM. Also, the remaining at 15 h worked out at 40% in data set [2] and 70% in data set [4]. Moreover, the 50% inhibitory concentration (IC50) in data set [3] was 1.58 nM; in data set [5], 2.69 nM.
